Screening results from PubChem BioAssay.
This is a sample that favours compounds with a hit; in the whole collection about 4.7% have one here.
GRIN3A LBD mod: NR3A (human) ligand-binding domain modulation. AID 1259313. 340,000 compounds, 2.5% hits. NR3A LBD differential scanning fluorimetry, Tm shift; 0% = protein alone, 100% = glycine-bound protein. Tm shift relative to glycine control, % at 25 µM;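 active means melting temperature shift of at least 10% of the positive control shift, at one fixed dose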
ADAM10 inh: inhibits human ADAM10; recombinant ADAM10, EDANS/DABCYL FRET peptide cleavage, 3 h; inhibition, % at 7 µM; 370,000 compounds, 0.62% hits; O14672;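 active means inhibition above a per-campaign cutoff equal to the mean of compounds falling between control-based bounds plus 3 SD, cut at about 20% in these data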;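 further: 0% = DMSO wells while the 100% control is not disclosed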
SKN-1 inh: C. elegans SKN-1 inhibition. C. elegans VP596 Pgst-4::GFP/RFP ratio, acrylamide-induced, 24 h. AID 624304. inhibition, % at 21.8 µM. 360,000 compounds, 0.49% hits;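 active means interference check ratio from 0.5 to 1.5 plus GFP to RFP signal ratio inhibition reaching or exceeding a fixed threshold, cut at about 30% in these data, passing the limit was not always enough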
MPTP block: permeability transition pore inhibition | isolated mouse mitochondria, Ca2+ swelling absorbance, 30 min | 360,000 compounds, 1.4% hits | inhibition, % at 10 µM;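 active means inhibition of 50% or more, scaled per plate between neutral and stimulator controls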;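 further: 0% = DMSO wells given calcium and 100% = 1 mM EGTA wells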
ADAM17 inh: inhibits human ADAM17 | AID 720648 | inhibition, % at 6.95 µM | recombinant ADAM17, EDANS/DABCYL FRET peptide cleavage | 370,000 compounds, 0.83% hits | P78536;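 active means inhibition above the mean of compounds lying between control limits plus 3 SD, set per campaign, cut at about 8.5% in these data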;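 further: 0% = DMSO-only wells as the low control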
Target sequence (P78536 215-824 limits assumed): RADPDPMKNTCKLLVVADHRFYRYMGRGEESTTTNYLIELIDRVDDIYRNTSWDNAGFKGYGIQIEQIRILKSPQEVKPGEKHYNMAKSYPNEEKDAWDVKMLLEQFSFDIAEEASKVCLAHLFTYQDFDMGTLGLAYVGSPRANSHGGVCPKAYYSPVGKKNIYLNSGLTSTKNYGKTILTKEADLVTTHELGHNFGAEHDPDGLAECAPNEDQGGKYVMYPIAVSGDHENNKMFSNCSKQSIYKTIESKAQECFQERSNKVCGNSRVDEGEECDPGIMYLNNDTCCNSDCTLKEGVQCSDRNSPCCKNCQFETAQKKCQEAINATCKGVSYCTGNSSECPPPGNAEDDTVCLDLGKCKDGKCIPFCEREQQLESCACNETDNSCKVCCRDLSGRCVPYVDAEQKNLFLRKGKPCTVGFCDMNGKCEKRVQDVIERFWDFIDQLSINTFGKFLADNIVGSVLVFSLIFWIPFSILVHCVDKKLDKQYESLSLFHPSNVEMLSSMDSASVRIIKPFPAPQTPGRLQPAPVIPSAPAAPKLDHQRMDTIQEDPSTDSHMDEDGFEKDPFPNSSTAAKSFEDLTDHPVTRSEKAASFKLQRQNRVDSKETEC
MT1-MMP act inh: MT1-MMP (human) activation inhibition. GFP/RFP ratio change, % at 20 µM. 360,000 compounds, 0.061% hits. HT1080 RFP-PRO-GFP cells, GFP/RFP ratio fluorescence, overnight; percent of plate control window, DMSO zero. P50281. AID 651647;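 active means GFP/RFP ratio change of at least 30% with cell ATP level not reduced by more than half and red fluorescence within 50% of control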
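Test system: HT1080 RFP-PRO-GFP cells; Benchmarks: DMSO and RFP-L50D-GFP cell wells; Timing: cells overnight before dosing, compound overnight, 37 °C, 5% CO2; Compound: one 20 µM compound dose with 1% DMSO; Read-out: GFP/RFP fluorescence ratio.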
An asterisk follows results filed as active; i = inactive; . = no result shown.

SMILES	GRIN3A LBD mod	ADAM10 inh	SKN-1 inh	MPTP block	ADAM17 inh	MT1-MMP act inh
CC(OC(=O)C1=COCCO1)C(=O)Nc1cccc(S(=O)(=O)N2CCOCC2)c1 (stereo not drawn)	-2	-6	0	0	-3	-2
COc1ccc(-c2nc3ccccc3s2)cc1	40*	-37	33	2	-10	0
O=C(CCc1ccc(O)cc1)c1c(O)cc(O)cc1O	21*	-1	-6	2	0	3
COc1cc2ccccc2cc1C(=O)N/N=C/c1ccc2c(c1)OCO2	12*	-63	18	0	-21	-2
Nc1ccc(C(=O)OCc2nc3c(ccc4ccccc43)[nH]2)cc1	27*	7	-4	-5	-1	5
Cc1ccccc1N=C/C=C1/C=C(c2ccccc2)OC(C)(C)O1	0	-7	-2	0	-2	-10
Cc1noc(C)c1CSCC(=O)Nc1ccc(OC(F)F)c(Cl)c1	4	8	11	-1	-2	1
COc1ccc(C(CNC(=O)COc2ccc(F)cc2Br)N2CCCC2)cc1 (stereo not drawn)	2	-1	-6	-1	-2	-3
Cc1ccc(Cc2c(-c3ccc(Br)cc3)nc3ccc(Cl)cn23)cc1	.	-12	5	2	-5	-11
NS(=O)(=O)c1cccc(NC(=O)c2ccc(NS(=O)(=O)c3cccc([N+](=O)[O-])c3)cc2)c1	30*	-1	7	1	-3	2
COC(=O)c1ccc(Nc2cc(C)nc(-c3ccccc3O)n2)cc1	23*	7	22	-12	1	0
CCOc1ccc(S(=O)(=O)NN2Cc3ccccc3C2=N)cc1	0	-1	5	-2	-1	-2
COc1ccc(Br)cc1CNC(C)c1ccccc1 (stereo not drawn)	21*	1	3	1	-2	3
O=C(CSCc1ccccc1Br)NC1CC1	-1	0	3	-1	-4	5
COc1ccc2oc(C)c(C(=O)NN)c2c1	0	-1	6	-1	-2	0
O=C(COC(=O)Cc1ccc(Cl)cc1)Nc1ccccc1-c1ccccc1	-3	3	5	0	4	3
Cc1cccc(-n2c(-c3ccncc3)n[nH]c2=S)c1	2	-3	4	-7	0	5
COc1cc2c(cc1OC)-c1cc(Nc3ccc(F)cc3)nc(=O)n1CC2	10*	-9	-7	0	-4	4
Cn1c(N/N=C/c2c[nH]c3ccccc23)nc2ccccc21	19*	2	18	3	6	10
CNC(=O)c1c(NC(=O)c2ccc(N3C(=O)CCC3=O)cc2)sc2c1CCC(C)C2 (stereo not drawn)	-1	-10	41*	-2	-1	-2
O=C(NCc1ccco1)c1nc2c(nnn2Cc2ccccc2Cl)c(=O)[nH]1	0	-9	-2	0	-5	-56
CC(C)CNC(=S)NC1CC2CCCC(C1)N2Cc1ccco1 (stereo not drawn)	0	-3	0	2	-2	2
COc1cc2ncnc(NCc3ccc4c(c3)OCO4)c2cc1OC	-1	13	11	0	2	1
Cc1nc(SCC(=O)NCC2CCCO2)c2c3c(sc2n1)CCC3 (stereo not drawn)	20*	-18	-18	1	-1	0
COc1ccc(CCNC(=O)c2cc(-c3cc(Cl)ccc3O)n[nH]2)cc1OC	10*	9	5	43	-2	5
SMILES	GRIN3A LBD mod	ADAM10 inh	SKN-1 inh	MPTP block	ADAM17 inh	MT1-MMP act inh
CCOC(=O)C1=CCN(S(=O)(=O)c2ccccc2Br)C1c1ccc(Cl)c(Cl)c1 (stereo not drawn)	.	-6	-5	0	1	1
CCc1cc(C(=O)Nc2cc(Cl)ccc2N2CCN(C)CC2)sc1C	11*	8	-15	20	2	-3
Cc1ccc2c(c1)Oc1ccc(NC(=O)CCCl)cc1C(=O)N2	-2	11	-1	-1	1	0
CCOc1ccc2nc(N/C(N)=N/S(C)(=O)=O)nc(C)c2c1	0	-124	-11	0	-52	3
C=C[C@H](Cc1ccccc1)N(Cc1ccccc1)S(=O)(=O)N(Cc1ccccc1)[C@H](C=C)Cc1ccccc1	1	4	-6	1	-9	-9
CCNc1nc(SCC(=O)Nc2ccc(Cl)c(Cl)c2)nc(N(C)C)n1	10*	7	7	2	6	-2
Oc1ccccc1Cn1nnc2ccccc21	3	-9	2	1	2	2
O=C(Nc1ccc(CN2CCOCC2)cc1)c1cc2ccccc2o1	0	-1	56*	1	0	-2
O=C(/C=C/c1cccc([N+](=O)[O-])c1)Nc1ccc(NC(=O)c2cccs2)cc1	25*	2	0	2	0	0
C/C(=N\Nc1ccc([N+](=O)[O-])cc1)c1cc2ccccc2o1	27*	3	27	39	4	-128
Cc1ccc(S(=O)(=O)NCC(=O)OCC(=O)N2N=C(c3ccc(Cl)cc3)CC2c2ccco2)cc1C (stereo not drawn)	31*	1	14	0	-3	8
COc1ccc(CC(=O)Nc2cc(S(=O)(=O)N3CCOCC3)ccc2N2CCOCC2)cc1	-3	-5	36*	0	-4	-7
COC(=O)c1ccccc1COc1cccn2c(N(C)Cc3cccs3)c(C)nc12	.	-12	-14	31	-2	5
N#Cc1cc(Oc2ccc3ccccc3c2)c(-n2nnc3ccccc32)cc1C#N	13*	-9	8	-1	-6	-1
CC(=O)Nc1cccc(NC(=O)c2ccc3[nH]c(C)c(C)c3c2)c1	28*	-1	14	-3	-2	3
CN(C)S(=O)(=O)c1ccc(N2CCCC2)c(C(=O)NC2CCCCC2)c1	1	0	14	-2	-1	0
C=C(C)C1CC=C(C)/C(=N/NC(=O)c2cccs2)C1 (stereo not drawn)	0	-23	-4	0	-7	-2
CCOc1ccc(NC(=O)Nc2cccs2)cc1	19*	3	-17	14	-6	1
Cc1nc2ccccc2cc1C(=O)N/N=C/c1ccccc1[N+](=O)[O-]	0	4	14	0	0	4
NC(=O)c1ccsc1NC(=O)COC(=O)Cc1c[nH]c2ccccc12	26*	-4	5	0	-4	0
